# From ChEMBL document CHEMBL4152209, “Synthesis of 7β-hydroxy-8-ketone opioid derivatives with antagonist activity at mu- and delta-opioid receptors” (Eur J Med Chem, 2018)
# Activity calls are given as the source filed them. No cut-off for these calls is given here.
# Columns and labels:
# [1] = target: T1, Delta-type opioid receptor (Homo sapiens, UniProt P41143); assay: Antagonist activity at human DOR expressed in African green monkey COS1 cell membranes assessed as inhibition of SNC80-induced [35S]GTPgS binding at 50 uM by scintillation counting method; assay type: functional
# T1 sequence (P41143 whole entry): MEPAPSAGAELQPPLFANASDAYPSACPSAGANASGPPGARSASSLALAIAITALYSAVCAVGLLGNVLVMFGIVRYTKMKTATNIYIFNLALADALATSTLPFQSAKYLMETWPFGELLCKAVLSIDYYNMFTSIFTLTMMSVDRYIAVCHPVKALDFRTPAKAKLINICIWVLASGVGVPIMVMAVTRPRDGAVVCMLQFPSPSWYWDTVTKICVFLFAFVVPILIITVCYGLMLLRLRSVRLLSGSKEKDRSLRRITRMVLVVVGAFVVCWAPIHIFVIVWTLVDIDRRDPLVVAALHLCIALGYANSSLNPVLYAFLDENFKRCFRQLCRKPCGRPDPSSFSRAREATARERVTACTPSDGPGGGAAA
# In short: (§1)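 Antagonism in [35S]GTPγS binding used 5 µg of hMOR or hDOR transfected-cell membranes, 1 h at 23 °C, in Tris-HCl pH 7.3 with MgCl₂, NaCl, EDTA, 30 µM GDP and 0.2 nM [35S]GTPγS. Test ligands at 20 or 50 µM were co-incubated with DAMGO (1 µM, MOR) or SNC80 (DOR). Read by filtration and scintillation; n=3 in triplicate.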
# Mu-type opioid receptor [2] = target: T2, Mu-type opioid receptor (Homo sapiens, UniProt P35372); assay: Antagonist activity at human MOR expressed in African green monkey COS1 cell membranes assessed as inhibition of DAMGO-induced [35S]GTPgS binding at 50 uM by scintillation counting method; assay type: functional; in short: as §1
# T2 sequence (P35372 whole entry): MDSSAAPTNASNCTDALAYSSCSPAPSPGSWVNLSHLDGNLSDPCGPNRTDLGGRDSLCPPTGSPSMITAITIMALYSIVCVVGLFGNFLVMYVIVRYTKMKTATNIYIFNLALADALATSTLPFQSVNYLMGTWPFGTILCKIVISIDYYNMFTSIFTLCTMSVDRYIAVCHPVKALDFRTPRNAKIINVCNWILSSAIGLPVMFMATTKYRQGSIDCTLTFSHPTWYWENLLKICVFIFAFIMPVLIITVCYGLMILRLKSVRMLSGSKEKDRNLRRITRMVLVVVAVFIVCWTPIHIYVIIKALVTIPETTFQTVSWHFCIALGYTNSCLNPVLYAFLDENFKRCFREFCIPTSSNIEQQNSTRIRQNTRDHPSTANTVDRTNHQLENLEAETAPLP
# [3] = target: Kappa-type opioid receptor (Homo sapiens) (UniProt P41145); conditions: at 1 µM
# Kappa-type opioid receptor (Homo sapiens), sequence (P41145 whole entry): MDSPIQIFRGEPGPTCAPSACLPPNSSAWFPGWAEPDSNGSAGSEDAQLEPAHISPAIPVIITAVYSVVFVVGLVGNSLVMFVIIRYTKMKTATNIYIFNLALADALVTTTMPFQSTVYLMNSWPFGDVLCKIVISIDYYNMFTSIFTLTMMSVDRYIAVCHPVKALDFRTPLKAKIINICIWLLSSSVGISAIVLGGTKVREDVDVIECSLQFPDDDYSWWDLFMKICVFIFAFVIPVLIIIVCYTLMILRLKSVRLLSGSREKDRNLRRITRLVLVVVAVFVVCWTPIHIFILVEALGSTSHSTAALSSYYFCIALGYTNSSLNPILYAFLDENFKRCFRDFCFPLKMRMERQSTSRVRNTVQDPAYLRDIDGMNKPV
# [4] = target: T1, Delta-type opioid receptor; assay: Displacement of [3H]diprenorphine from human DOR expressed in African green monkey COS1 cell membranes incubated for 1 hr by scintillation counting method
# In short: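 hDOR membranes from stably transfected cells, diluted in 50 mM Tris-HCl pH 7.4 with 1 mM EDTA, were incubated with 1 nM [3H]diprenorphine (KD 1.1 nM; Bmax 4.7 pmol/mg) and competitor (1 × 10⁻⁷ to 5 × 10⁻⁵ M) for 1 h at 23 °C. Samples were then filtered on PEI-soaked GF/B and counted by scintillation. Ki was derived from KD; three experiments in triplicate.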
# HEK293 = assay: Toxicity in HEK293 cells assessed as reduction in cell viability at <100 uM incubated for 24 hrs by cell-titer Glo reagent based assay; conditions: human, hek293, 24 h
# In short: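 HEK-293 cells, 9000 per well, were switched to Opti-MEM and exposed to compound (0.1–100 µM) for 24 h. Viability was read as lysate ATP by CellTiter-Glo luminescence.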
# [5] = target: T1, Delta-type opioid receptor; assay: Displacement of [3H]diprenorphine from human DOR expressed in African green monkey COS1 cell membranes at 10 uM incubated for 1 hr by scintillation counting method
# Mu-type opioid receptor [6] = target: T2, Mu-type opioid receptor; assay: Antagonist activity at human MOR expressed in African green monkey COS1 cell membranes assessed as inhibition of DAMGO-induced [35S]GTPgS binding at 20 uM by scintillation counting method; assay type: functional; in short: as §1
# [7] = target: T1, Delta-type opioid receptor; assay: Agonist activity at human DOR expressed in African green monkey COS1 cell membranes assessed as stimulation of [35S]GTPgS binding at 20 uM by scintillation counting method; assay type: functional
# In short: (§2)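 Membranes (5 µg) from stably transfected cells expressing hMOR or hDOR were incubated 1 h at 23 °C in 50 mM Tris-HCl pH 7.3 with 5 mM MgCl₂, 100 mM NaCl, 1 mM EDTA, 30 µM GDP and 0.2 nM [35S]GTPγS. Reference opioids were used at 1 or 10 µM and test ligands at 20 or 50 µM. Nonspecific binding was taken with 10 µM GTP. Samples were filtered and counted; three experiments in triplicate.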
# [8] = target: T1, Delta-type opioid receptor; assay: Agonist activity at human DOR expressed in African green monkey COS1 cell membranes assessed as stimulation of [35S]GTPgS binding at 50 uM by scintillation counting method; assay type: functional; in short: as §2
# Mu-type opioid receptor [9] = target: T2, Mu-type opioid receptor; assay: Displacement of [3H]diprenorphine from human MOR expressed in African green monkey COS1 cell membranes incubated for 1 hr by scintillation counting method
# [10] = target: T1, Delta-type opioid receptor; assay: Displacement of [3H]diprenorphine from human DOR expressed in African green monkey COS1 cell membranes at 1 uM incubated for 1 hr by scintillation counting method
# Mu-type opioid receptor [11] = target: T2, Mu-type opioid receptor; conditions: at 1 µM
# [12] = target: Kappa-type opioid receptor (Homo sapiens) (UniProt P41145); conditions: at 10 µM
# Mu-type opioid receptor [13] = target: T2, Mu-type opioid receptor; conditions: at 10 µM
Structure (SMILES),inhibition [1],inhibition (Mu-type opioid receptor [2]),inhibition [3] [%],Ki [4] [nM],Activity (HEK293),inhibition [5] [%],inhibition (Mu-type opioid receptor [6]),Activity [7],Activity [8],Ki (Mu-type opioid receptor [9]) [nM],inhibition [10] [%],inhibition (Mu-type opioid receptor [11]) [%],inhibition [12] [%],inhibition (Mu-type opioid receptor [13]) [%]
COC(=O)N1CC[C@]23c4c5ccc(O)c4O[C@H]2[C@@H](O)C=C[C@H]3[C@H]1C5,Active,Active,7,1690 to 2630,Non-Toxic,59,Active,inactive,inactive,814 to 1720,21,16,27,58
COC(=O)N1CC[C@]23c4c5ccc(OC(C)=O)c4O[C@H]2[C@@H](OC(C)=O)[C@H](O)C(=O)[C@H]3[C@H]1C5,,,4,,Non-Toxic,51,,,,,22,7,8,9
C[C@@H](NC(=O)[C@@H](N)Cc1ccc(O)cc1)C(=O)NCC(=O)N(C)[C@@H](Cc1ccccc1)C(=O)NCCO,,,,,,,,,,,,67,,85
COC(=O)N1CC[C@]23c4c5ccc(OC)c4O[C@H]2[C@@H](OC)[C@H](O)C(=O)[C@H]3[C@H]1C5,,,5,,Non-Toxic,19,,,,,5,5,0,5
COC(=O)N1CC[C@]23c4c5ccc(OC(C)=O)c4O[C@H]2[C@@H](OC(C)=O)C=C[C@H]3[C@H]1C5,,,0,,,9,,,,,1,1,1,3
COC(=O)N1CC[C@]23c4c5ccc(OC)c4O[C@H]2[C@@H](OC)C=C[C@H]3[C@H]1C5,,,6,,,10,,,,,2,3,2,11
COC(=O)N1CC[C@]23c4c5ccc(O)c4O[C@H]2[C@@H](O)[C@H](O)C(=O)[C@H]3[C@H]1C5,Active,Active,6,1130 to 1830,Non-Toxic,63,Active,inactive,inactive,1080 to 2580,24,8,21,48
CN1CC[C@]23c4c5ccc(O)c4O[C@H]2[C@@H](O)C=C[C@H]3[C@H]1C5,,,,,,63,,Active,Active,,31,,,
Oc1ccc2c3c1O[C@H]1c4[nH]c5ccccc5c4C[C@@]4(O)[C@@H](C2)N(CC2CC2)CC[C@]314,,,,,,94,,,,,94,,,
